Source: ChEMBL document CHEMBL2163326, “Investigations on the 1-(2-biphenyl)piperazine motif: identification of new potent and selective ligands for the serotonin(7) (5-HT(7)) receptor with agonist or antagonist action in vitro or ex vivo” (J Med Chem, 2012)
pIC50, pKi: −log10 of the molar value. Active and inactive are the calls of the source. The calls are words filed in the database; no cut-off is given here.

Legend:
[1] = target: Adrenergic receptor alpha-1 (Rattus norvegicus) (UniProt P15823+P23944+P43140); assay: Displacement of [3H]prazoin from rat cerebral cortex adrenergic alpha1 receptor at 100 nM; format: tissue-based
Procedure, shortened: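 [3H]prazosin displacement was measured on rat cerebral cortex membranes, using one test concentration of 100 nM. Values are the mean of two independent experiments.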

[2] = target: T1, 5-hydroxytryptamine receptor 7 (Homo sapiens, UniProt P34969); assay: Displacement of [3H]-5-CT from human cloned 5HT7 receptor
[3] = target: T2, 5-hydroxytryptamine receptor 1A (Homo sapiens, UniProt P08908); assay: Displacement of [3H]-8-OH-DPAT from human cloned 5HT1A receptor
T2 sequence (P08908 whole entry): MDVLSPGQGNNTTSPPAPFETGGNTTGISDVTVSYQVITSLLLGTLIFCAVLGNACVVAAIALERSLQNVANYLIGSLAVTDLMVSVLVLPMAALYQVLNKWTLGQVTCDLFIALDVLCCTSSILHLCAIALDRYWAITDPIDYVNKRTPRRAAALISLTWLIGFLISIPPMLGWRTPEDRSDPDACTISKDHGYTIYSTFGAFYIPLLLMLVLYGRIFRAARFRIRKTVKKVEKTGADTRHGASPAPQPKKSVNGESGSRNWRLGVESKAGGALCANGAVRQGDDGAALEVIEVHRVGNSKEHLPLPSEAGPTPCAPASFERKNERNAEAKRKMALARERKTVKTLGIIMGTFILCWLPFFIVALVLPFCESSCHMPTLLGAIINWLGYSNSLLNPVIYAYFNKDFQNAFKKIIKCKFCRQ

[4] = target: 5-hydroxytryptamine receptor 7 (Cavia porcellus) (UniProt P50407); assay: Agonist activity at 5HT7 receptor in guinea pig ileum assessed as inhibition of substance P-induced smooth muscle contraction at 0.5 uM; format: functional, tissue-based
Procedure, shortened: (§1)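 Isolated guinea pig ileum was contracted with substance P. Relaxation was scored as percent relaxation of that contraction. Each run included a cocktail of non-5-HT7 receptor antagonists. To test 5-HT7 mediation, relaxation was repeated with the selective 5-HT7 antagonist at 3 μM; reversal was taken as 5-HT7-mediated.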

[5] = target: 5-hydroxytryptamine receptor 7 (Cavia porcellus) (UniProt P50407); assay: Agonist activity at 5HT7 receptor in guinea pig ileum assessed as inhibition of substance P-induced smooth muscle contraction at 1 uM; format: functional, tissue-based; procedure, shortened: as §1
[6] = target: 5-hydroxytryptamine receptor 7 (Cavia porcellus) (UniProt P50407); assay: Agonist activity at 5HT7 receptor in guinea pig ileum assessed as inhibition of substance P-induced smooth muscle contraction at 2 uM in presence of 3 uM SB-269970; format: functional, tissue-based; procedure, shortened: as §1
[7] = target: 5-hydroxytryptamine receptor 7 (Cavia porcellus) (UniProt P50407); assay: Agonist activity at 5HT7 receptor in guinea pig ileum assessed as inhibition of substance P-induced smooth muscle contraction at 2 uM; format: functional, tissue-based; procedure, shortened: as §1
[8] = target: 5-hydroxytryptamine receptor 7 (Cavia porcellus) (UniProt P50407); assay: Agonist activity at 5HT7 receptor in guinea pig ileum assessed as inhibition of substance P-induced smooth muscle contraction at 1 uM in presence of 3 uM SB-269970; format: functional, tissue-based; procedure, shortened: as §1
[9] = target: T3, 5-hydroxytryptamine receptor 1A (Homo sapiens) (UniProt P08908); assay: Displacement of [3H]-8-OH-DPAT from human cloned 5HT1A receptor at 100 nM
T3 sequence (whole entry): T2 sequence (P08908 whole entry)

[10] = target: T4, Adrenergic receptor alpha-1 (Rattus norvegicus, UniProt P15823+P23944+P43140); assay: Displacement of [3H]prazoin from rat cerebral cortex adrenergic alpha1 receptor; format: tissue-based
T4 sequence (P15823 whole entry): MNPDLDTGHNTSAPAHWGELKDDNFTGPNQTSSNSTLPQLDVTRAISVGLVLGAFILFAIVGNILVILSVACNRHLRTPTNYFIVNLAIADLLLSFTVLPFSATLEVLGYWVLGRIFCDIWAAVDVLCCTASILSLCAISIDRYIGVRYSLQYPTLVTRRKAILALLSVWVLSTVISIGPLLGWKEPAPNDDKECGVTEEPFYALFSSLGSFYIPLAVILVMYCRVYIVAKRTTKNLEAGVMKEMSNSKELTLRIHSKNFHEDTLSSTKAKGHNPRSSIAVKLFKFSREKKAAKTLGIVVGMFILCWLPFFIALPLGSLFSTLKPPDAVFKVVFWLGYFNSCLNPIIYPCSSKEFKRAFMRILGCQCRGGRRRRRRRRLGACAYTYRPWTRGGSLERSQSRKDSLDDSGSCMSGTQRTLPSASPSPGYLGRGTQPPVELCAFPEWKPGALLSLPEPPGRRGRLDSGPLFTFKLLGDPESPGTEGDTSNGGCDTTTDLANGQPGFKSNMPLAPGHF
T4 sequence (P23944 whole entry): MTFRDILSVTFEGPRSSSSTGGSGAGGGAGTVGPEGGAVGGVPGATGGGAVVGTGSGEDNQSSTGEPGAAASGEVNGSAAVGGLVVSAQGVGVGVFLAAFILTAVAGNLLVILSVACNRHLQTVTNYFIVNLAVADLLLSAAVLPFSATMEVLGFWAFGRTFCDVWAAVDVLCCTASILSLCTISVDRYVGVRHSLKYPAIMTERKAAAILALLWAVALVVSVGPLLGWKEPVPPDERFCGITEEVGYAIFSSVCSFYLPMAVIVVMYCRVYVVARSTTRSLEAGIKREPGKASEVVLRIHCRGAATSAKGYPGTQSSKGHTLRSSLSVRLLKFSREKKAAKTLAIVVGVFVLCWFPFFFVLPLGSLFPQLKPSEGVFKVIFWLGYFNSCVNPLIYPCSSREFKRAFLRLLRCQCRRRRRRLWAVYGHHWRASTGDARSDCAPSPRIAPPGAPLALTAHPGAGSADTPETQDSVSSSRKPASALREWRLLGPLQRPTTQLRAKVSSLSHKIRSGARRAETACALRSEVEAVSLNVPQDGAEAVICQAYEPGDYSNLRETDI
T4 sequence (P43140 whole entry): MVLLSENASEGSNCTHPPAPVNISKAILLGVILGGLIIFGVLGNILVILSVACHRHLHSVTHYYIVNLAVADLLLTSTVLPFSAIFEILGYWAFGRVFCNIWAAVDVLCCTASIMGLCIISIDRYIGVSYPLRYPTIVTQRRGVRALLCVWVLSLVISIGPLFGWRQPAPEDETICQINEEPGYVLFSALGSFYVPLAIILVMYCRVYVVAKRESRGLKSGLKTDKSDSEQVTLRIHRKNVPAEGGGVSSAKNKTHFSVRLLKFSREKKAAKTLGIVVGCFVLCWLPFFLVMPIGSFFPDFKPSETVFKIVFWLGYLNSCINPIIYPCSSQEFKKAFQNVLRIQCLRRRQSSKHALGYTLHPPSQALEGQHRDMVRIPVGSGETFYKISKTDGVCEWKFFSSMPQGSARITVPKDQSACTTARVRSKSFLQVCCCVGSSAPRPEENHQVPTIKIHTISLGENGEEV

[11] = target: 5-hydroxytryptamine receptor 7 (Cavia porcellus) (UniProt P50407); assay: Agonist activity at 5HT7 receptor in guinea pig ileum assessed as inhibition of substance P-induced smooth muscle contraction at 0.5 uM in presence of 3 uM SB-269970; format: functional, tissue-based; procedure, shortened: as §1
[12] = target: T1, 5-hydroxytryptamine receptor 7; assay: Antagonist activity at human 5HT7A receptor expressed in human HeLa cells assessed as inhibition of 5-HT-induced cAMP accumulation by ELISA; format: functional, cell-based
Procedure, shortened: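 HeLa cells stably expressing human 5-HT7(a) were seeded in 96-well plates. They were co-treated with 1 μM 5-HT plus test agent. Intracellular cAMP was read by ELISA, and IC50 was taken for inhibition of 5-HT-stimulated cAMP accumulation.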

[13] = target: T1, 5-hydroxytryptamine receptor 7; assay: Agonist activity at human 5HT7A receptor expressed in human HeLa cells assessed as stimulation of cAMP accumulation; format: functional, cell-based
Procedure, shortened: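 HeLa cells stably expressing human 5-HT7(a) receptor were cultured and seeded into 96-well plates. Cells were exposed to test agent alone, and intracellular cAMP was measured by ELISA.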

[14] = target: 5-hydroxytryptamine receptor 7 (Rattus norvegicus, UniProt P32305); assay: Displacement of [3H]LSD from rat kidney proximal convoluted tubule 5HT7R expressed in COS7 cells; format: cell-based, COS-7
Chain of 5-hydroxytryptamine receptor 7 (Rattus norvegicus, UniProt P32305) (P32305 whole entry): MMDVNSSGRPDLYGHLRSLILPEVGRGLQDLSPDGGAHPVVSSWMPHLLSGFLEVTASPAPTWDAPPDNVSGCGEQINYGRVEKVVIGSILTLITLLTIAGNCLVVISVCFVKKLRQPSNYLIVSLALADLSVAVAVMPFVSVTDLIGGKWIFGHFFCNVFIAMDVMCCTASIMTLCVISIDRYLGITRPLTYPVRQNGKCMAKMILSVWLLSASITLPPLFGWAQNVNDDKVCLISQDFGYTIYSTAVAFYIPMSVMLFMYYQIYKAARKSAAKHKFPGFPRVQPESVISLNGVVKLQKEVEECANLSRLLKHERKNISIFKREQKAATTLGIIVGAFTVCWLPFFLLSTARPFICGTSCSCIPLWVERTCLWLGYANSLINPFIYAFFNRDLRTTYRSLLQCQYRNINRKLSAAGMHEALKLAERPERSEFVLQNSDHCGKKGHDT

Chain of 5-hydroxytryptamine receptor 7 (Cavia porcellus) (P50407 whole entry): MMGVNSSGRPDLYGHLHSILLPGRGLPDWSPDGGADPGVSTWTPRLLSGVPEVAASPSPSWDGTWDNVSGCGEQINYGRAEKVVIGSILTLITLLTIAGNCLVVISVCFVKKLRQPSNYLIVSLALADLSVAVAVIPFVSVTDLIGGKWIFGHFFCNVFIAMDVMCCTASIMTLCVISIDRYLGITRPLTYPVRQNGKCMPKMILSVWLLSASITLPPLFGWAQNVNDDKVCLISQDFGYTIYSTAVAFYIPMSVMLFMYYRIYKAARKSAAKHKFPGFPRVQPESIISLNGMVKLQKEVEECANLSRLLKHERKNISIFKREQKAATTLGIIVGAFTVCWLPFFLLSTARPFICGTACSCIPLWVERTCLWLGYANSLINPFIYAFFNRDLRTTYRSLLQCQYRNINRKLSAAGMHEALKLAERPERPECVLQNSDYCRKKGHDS
T1 sequence (P34969 whole entry): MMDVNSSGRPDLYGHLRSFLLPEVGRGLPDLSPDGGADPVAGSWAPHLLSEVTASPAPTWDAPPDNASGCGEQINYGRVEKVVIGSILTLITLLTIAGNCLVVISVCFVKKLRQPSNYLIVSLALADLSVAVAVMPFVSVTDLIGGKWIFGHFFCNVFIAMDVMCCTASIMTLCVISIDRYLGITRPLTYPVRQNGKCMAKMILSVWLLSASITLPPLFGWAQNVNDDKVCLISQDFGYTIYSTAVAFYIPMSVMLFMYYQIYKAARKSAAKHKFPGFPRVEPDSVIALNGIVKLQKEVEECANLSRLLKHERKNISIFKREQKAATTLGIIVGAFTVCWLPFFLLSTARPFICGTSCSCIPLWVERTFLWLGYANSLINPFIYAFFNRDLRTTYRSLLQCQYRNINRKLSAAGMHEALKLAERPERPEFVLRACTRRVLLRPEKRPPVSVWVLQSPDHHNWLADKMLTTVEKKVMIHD

`COc1cccc(OC)c1-c1cccc(N2CCNCC2)c1` was tested, and the Activity [1] was 3%, the pKi [2] was 8.15 and the pKi [3] was 6.83.

`O=[N+]([O-])c1ccc(-c2cccc(N3CCNCC3)c2)cc1` showed an Activity [1] of 8%, a pKi [2] of 7.89 and a pKi [3] of 7.50.

`Fc1ccc(-c2cccc(N3CCNCC3)c2)cc1` showed an Activity [1] of 3%, a pKi [2] of 6.96 and a pKi [3] of 7.20.

`COc1ccccc1-c1ccccc1N1CCNCC1` gave a pKi [2] of 7.74.

With `Cc1nn(C)c(C)c1-c1cccc2c1CC[C@H](N(C)C)C2` the Activity [4] was “inactive”, the Activity [5] was “Active” and the Activity [6] was “inactive”. For the same compound, the Activity [7] was “Active” and the Activity [8] was “inactive”.

`Cc1ccc(-c2ccccc2N2CCNCC2)cc1C` was tested, and the pKi [2] was 8.72, the Activity [5] was “Active” and the Activity [6] was “inactive”. For the same compound, the Activity [9] was 22%, the Activity [7] was “Active” and the Ki [10] was 165 nM.

With `c1ccc(-c2ccccc2N2CCNCC2)nc1` the Activity [1] was 11%, the pKi [2] was 7.64 and the Activity [9] was 23%.

With `Fc1ccc(-c2ccccc2N2CCNCC2)cc1` the Activity [4] was “Active”, the Activity [1] was 14% and the pKi [2] was 8.57. For the same compound, the Activity [5] was “Active”, the Activity [9] was 15% and the Activity [8] was “inactive”. The Activity [11] was “inactive”.

`Cc1ccccc1-c1ccccc1N1CCNCC1` gave a pKi [2] of 8.16.

In the case of `O=[N+]([O-])c1ccc(-c2ccccc2N2CCNCC2)cc1`, the pKi [2] was 8.15, the Activity [9] was 16% and the Ki [10] was 105 nM.

In the case of `c1ccc(-c2cccc(N3CCNCC3)c2)nc1`, the Activity [1] was 27%, the pKi [2] was 7.10 and the pKi [3] was 7.83.

Compound `COc1cccc(OC)c1-c1ccccc1N1CCNCC1` has an Activity [1] of 10%, a pKi [2] of 7.02 and an Activity [9] of 21%.

With `COc1ccc(-c2ccccc2N2CCNCC2)cc1` the Activity [4] was “Active”, the pKi [2] was 8.59 and the Activity [5] was “Active”. For the same compound, the Ki [10] was 156 nM, the pIC50 [12] was 6.36 and the Activity [8] was “inactive”. The Activity [11] was “inactive”, the Activity [13] was “inactive” and the pKi [3] was 6.32.

`Cc1ccccc1-c1cccc(N2CCNCC2)c1` was tested, and the pKi [2] was 8.85 and the pKi [3] was 7.76.

Compound `COc1ccccc1-c1cccc(N2CCNCC2)c1` has a pKi [2] of 8.09.

For `c1ccc(-c2cccc(N3CCNCC3)c2)cc1`, the Activity [1] was 21%, the pKi [2] was 7.60 and the pKi [3] was 7.14.

`c1ccc(-c2ccccc2N2CCNCC2)cc1` was tested, and the Activity [4] was “Active”, the pKi [2] was 8.85 and the Activity [5] was “Active”. The Ki [10] was 59.1 nM, the pIC50 [12] was 6.27 and the Activity [8] was “inactive”. For the same compound, the Activity [11] was “inactive”, the Activity [13] was “inactive” and the pKi [3] was 7.00.

Compound `COc1ccc(-c2cccc(N3CCNCC3)c2)cc1` has an Activity [1] of 29%, a pKi [2] of less than 5.30 and an Activity [9] of 42%.

In the case of `c1ccc2c(N3CCNCC3)cccc2c1`, the pKi [14] was 7.08.

`Cc1ccc(-c2cccc(N3CCNCC3)c2)cc1C` gave an Activity [1] of 7%, a pKi [2] of 7.03 and an Activity [9] of 34%.
